Bioassay records from PubChem.
EWS-Fli inh: EWS/Fli-driven NR0B1 reporter inhibitors, primary screen, A673 cells, NR0B1 luciferase, luminescence, MLPCN library | inhibition, % at 12.6 µM | viability-normalised | AID 651661, 2012 | actives 0.67% (n = 350,000);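 active = mean inhibition of at least 50% after viability correction, with every replicate also passing that limit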;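 note: firefly luciferase signal divided by Alamar Blue viability fluorescence both relative to DMSO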
TROY NFkB inh: inhibitors of TROY-driven NF-kB signaling, primary screen, Q293 LMP1-TROYcd cells, NF-kB luciferase, uHTS | Q293 LMP1-TROYcd NF-kB luciferase reporter, 4 h | inhibition, % at 10 µM | actives 0.98% (n = 360,000) | AID 1347056, 2019;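 active = compounds whose plate-normalised and pattern-corrected inhibition of the luciferase reporter signal at the single screening dose is 50% or more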
FN deposition inh: inhibitors of fibronectin matrix deposition, primary screen, AH1F cells, Alexa488-fibronectin fluorescence, plate reader; AH1F fibroblasts, overnight; inhibition, % at 12.6 µM; actives 0.086% (n = 350,000); AID 743247, 2014;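 active = mean inhibition across replicates of 30% or more, regardless of how many single replicates reach that level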;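 note: positive control wells lacked labelled fibronectin entirely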
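test system = AH1F fibroblasts assembling fluorescent fibronectin matrix | quantity = 10000 AH1F cells per well | buffer or medium = DMEM plus 2% serum, read in PBS | doses = single dose, pinned | incubation = 1 h cell attachment, overnight exposure to compound and label | detection = fluorescence at 485 nm excitation, 525 nm emission | read-out basis = inhibition from reduced deposited-fibronectin fluorescence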
TWEAK-Fn14 inh: inhibitors of TWEAK-Fn14 signaling, primary screen, luciferase reporter cells, uHTS | TWEAK-stimulated Fn14 reporter cells, luciferase luminescence, 8 h | inhibition, % at 10 µM | AID 1159606, 2016 | actives 2% (n = 360,000); in the data active = inhibition above about 50%
XiGFP reactiv: activators of inactive X chromosome reactivation, primary screen, imaging, XiGFP fibroblasts, GFP high-content imaging, set 2; activation, % at 7.58 µM; actives 0.055% (n = 360,000); XiGFP mouse fibroblasts, % GFP-positive cells imaging, 3 d; cells co-treated with 5-aza-dC sensitizer; scaled so ellipticine positive control = 100%;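 active = mean normalized replicate activation at least 10% and every replicate at or above 10%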;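 note: 0% = median of on-plate neutral control wells and 100% = ellipticine 6 µM median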
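Assay system – SV40-immortalized XiGFP fibroblast cells, line 68-5-11 · Buffer or medium – DMEM supplemented with 5-aza-dC as sensitizing agent · Dosing – one concentration, pinned · Benchmarks – positive control ellipticine, 6 µM final · Times – 3 days compound exposure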
LGR2 antag: inhibitors of bursicon-induced LGR2 CRE-luciferase signal, primary screen, cell-based, HEK293, CRE-luciferase reporter, bursicon stimulation; AID 720647, 2013; inhibition, % at 9.99 µM; bursicon-stimulated, 4 h; actives 0.35% (n = 380,000);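 active = drop in luminescence signal, shown as inhibition above about 50% in the replicate tests, limit read from the data, passing the limit was not always enough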;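 note: agonist challenge used bursicon conditioned medium at about half maximal strength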
Active calls of the source: *; i = inactive; · = no result shown. Most compounds without a hit are left out; they make up all but 2.3% or so of the library.

SMILES	EWS-Fli inh	TROY NFkB inh	FN deposition inh	TWEAK-Fn14 inh	XiGFP reactiv	LGR2 antag
O=C(Nc1ccccc1-c1nc2ccccc2[nH]1)c1ccc(S(=O)(=O)N2CCCCC2)cc1	·	21	-9	12	·	15
CN(c1ncnc(N)c1[N+](=O)[O-])C1CCCCC1	-27	52*	3	81*	0	28
C[C@H](CO)N1C[C@H](C)[C@H](CN(C)C(=O)c2ccccn2)Oc2cc(C#Cc3ccccc3)ccc2S1(=O)=O	14	·	-9	·	-1	12
CCS(=O)(=O)c1ncc(Cl)c(C(=O)Nc2ccc(S(=O)(=O)N(C)c3ccccc3)cc2)n1	·	88*	67*	100*	0	9
Cc1nn(-c2ccccc2Cl)c(Cl)c1/C=N/Nc1cccc(C(=O)O)c1	·	-104	-6	-23	0	80*
CC(C)OCCCNC(=O)c1cc(-c2cccnc2)nc2ccccc12	-5	8	-5	13	0	-5
N/C(=N\OC(=O)c1ccccc1Cl)c1ccc(Cl)cc1	·	16	·	32	·	·
CCC(C)(C)c1ccc(Oc2ccc(N)cc2)cc1	65*	89*	2	101*	0	·
O=C(Nc1cccc(S(=O)(=O)N2CCCC2)c1)c1ccc2c(=O)n3c(nc2c1)CCCCC3	7	28	1	57*	0	0
C[C@H]1COCc2cnnn2CC[C@@H](Cc2ccccc2)C(=O)N1	·	·	0	·	0	·
Clc1ccc(Cn2ncc3c(N4CCN(c5ccccc5)CC4)ncnc32)cc1	9	81*	-2	102*	0	5
O=[N+]([O-])c1ccc(C2=NN(c3ccccc3)C(c3ccco3)C2)cc1 (stereo unspecified)	-1	-44	-51	-21	86*	·
c1ccc(C2=Nn3c(nnc3-c3ccncc3)SC2)cc1	·	20	3	44	·	·
CCOC(=O)c1c(NC(=O)CSc2nc3ccccc3o2)sc(C(C)=O)c1C	·	34	3	69*	0	-21
Cc1ccc(NCc2nnc(SCC(=O)NNC(=O)Cc3ccccc3)n2C)cc1	7	5	10	-13	21*	-11
COc1ccc(-c2cnc3c(c2)C(=O)N([C@H](C)CO)C[C@H](C)[C@@H](CN(C)S(=O)(=O)c2ccc(OC)cc2)O3)cc1	8	·	-20	·	-1	-6
CCCn1c(CN2CCN(C(=O)OCC)CC2)nc2cc(NC(=O)CC)ccc21	59*	8	8	15	0	14
Cc1ccc(S(=O)(=O)N[C@@H]2CC[C@@H](CC(=O)O)O[C@H]2CO)cc1	2	·	·	·	0	-5
COc1ccc(CNc2nc(S(=O)(=O)c3ccccc3)c(Cl)s2)cc1OC	28	46	-1	70*	0	26
CNc1nc(NCc2ccccc2)c2sccc2n1	-2	9	13	-53	0	-10
CO[C@@H]1CN(C)C(=O)c2ccc(NC(=O)c3ccccn3)cc2OC[C@@H](C)N(Cc2ccccn2)C[C@H]1C	4	·	·	·	·	·
Cc1ccc(/C=C2\SC(=S)N(Cc3ccccc3)C2=O)o1	·	3	·	16	·	·
O=S(=O)(Nc1cc2nc3ccccc3nc2n1Cc1ccccc1)c1ccc(Cl)cc1	-9	49	5	96*	78*	·
C[C@@H]1CN([C@H](C)CO)C(=O)c2cc(N(C)C)ccc2O[C@@H]1CN(C)Cc1ccc(C(=O)Nc2ccccc2N)cc1	74*	·	·	·	·	·
N#C[C@@H]1[C@H](c2ccccc2C2=CCCC2)[C@@H](CO)N1C(=O)c1ccccn1	·	·	-14	·	0	·
COc1cc([N+](=O)[O-])cc(/C=N/NC(=O)c2ccc(NC(=O)c3ccc(C)cc3)cc2)c1O	29	-1	0	70*	0	28
CCCC#Cc1ccc([C@@H]2[C@@H](CO)N3C(=O)CN(C(=O)Nc4cc(F)ccc4F)C[C@@H]23)cc1	8	·	·	·	1	9
CCOC(=O)c1sc(NC(=O)c2cccc(S(=O)(=O)N3CCc4ccccc43)c2)c(C#N)c1C	20	53*	1	48	1	38
